Only some compounds are listed: those with a hit (about 1.8% of all), similar ones and a draw of the others.
MT1-MMP act inh = inhibitors of human MT1-MMP activation. P50281. HT1080 RFP-PRO-GFP cells, GFP/RFP ratio fluorescence, overnight; percent of plate control window, DMSO zero. GFP/RFP ratio change, % at 20 µM. 360,000 tested, 0.061% active;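 active = GFP/RFP ratio change of at least 30% with cell ATP level not reduced by more than half and red fluorescence within 50% of control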
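Assay system – RFP-PRO-GFP reporter HT1080 cells · Compound dosing – single dose of 20 µM compound, 1% DMSO final · Incubation – overnight compound exposure at 37 °C · Measure – GFP/RFP fluorescence ratio · Benchmarks – DMSO wells and RFP-L50D-GFP cells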
Cneo AK release = Cryptococcus neoformans lysis via adenylate kinase release; lysis activity, % at 15 µM; 360,000 tested, 0.2% active; C. neoformans lysis, adenylate kinase release luminescence, 4 h; normalised: neutral wells 0, clomiphene wells 100;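 active = mean lysis activity across replicates of at least 80%, whatever share of replicates individually reach that level; inactive = mean lysis activity below 80%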
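read-out = cell lysis signal | test system = log-phase Cryptococcus neoformans yeast cells | input = cells at 5 × 10^6 per mL | medium = fresh YPD growth medium | signal = luminescent adenylate kinase detection reagent | timing = 4 h at 37 °C static, read 1 h later | dosing = single dose | controls = Clomiphene as positive lysis control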
SKN-1 block = inhibitors of C. elegans SKN-1. C. elegans VP596 Pgst-4::GFP/RFP ratio, acrylamide-induced, 24 h. inhibition, % at 21.8 µM. 360,000 tested, 0.49% active;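 active = interference check ratio from 0.5 to 1.5 plus GFP to RFP signal ratio inhibition reaching or exceeding a fixed threshold, cut at about 30% in these data, passing the limit was not always enough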
DAGLB inhibitor = blocks human DAGLB lipase activity; Q8NCG7; inhibition, % at 5.17 µM; HEK293T DAGLB membrane lysate, EnzChek fluorogenic substrate; 340,000 tested, 0.059% active; in the data active = inhibition above about 34%;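 also: 0% = enzyme with vehicle and 100% = wells lacking enzyme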
Target sequence (Q8NCG7 whole entry, looked up): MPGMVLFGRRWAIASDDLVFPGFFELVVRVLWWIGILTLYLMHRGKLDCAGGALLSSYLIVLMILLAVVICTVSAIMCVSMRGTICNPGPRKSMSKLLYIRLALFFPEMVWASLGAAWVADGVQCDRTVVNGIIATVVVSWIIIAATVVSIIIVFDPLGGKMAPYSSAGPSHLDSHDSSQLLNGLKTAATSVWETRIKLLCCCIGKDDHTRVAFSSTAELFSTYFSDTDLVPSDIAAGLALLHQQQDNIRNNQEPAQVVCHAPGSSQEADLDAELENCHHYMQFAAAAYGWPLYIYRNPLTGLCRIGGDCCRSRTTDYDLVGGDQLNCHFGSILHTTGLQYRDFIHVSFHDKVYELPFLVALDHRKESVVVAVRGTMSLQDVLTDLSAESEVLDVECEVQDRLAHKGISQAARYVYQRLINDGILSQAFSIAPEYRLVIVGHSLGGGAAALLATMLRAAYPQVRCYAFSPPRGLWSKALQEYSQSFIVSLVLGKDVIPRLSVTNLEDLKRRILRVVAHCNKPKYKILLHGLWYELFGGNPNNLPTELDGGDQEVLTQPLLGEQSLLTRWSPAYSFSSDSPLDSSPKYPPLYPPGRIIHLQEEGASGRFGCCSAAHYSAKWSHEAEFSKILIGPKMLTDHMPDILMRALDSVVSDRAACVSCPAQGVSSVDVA
Ecoli rRNA inh = inhibits bacterial ribosomal RNA function over humanized ribosomes | AID 720706 | 350,000 tested, 1.6% active | E. coli WT GFP vs humanized-ribosome RFP mutants, fluorescence, 24 h; active compounds read low; DMSO median 0, no signal -100 | GFP signal change (wild-type ribosome), % (concentration not given with the values);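 active = significant combined selectivity score with lowered wild-type GFP, culture density cut under 30%, mutant RFP and density less affected; inactive = any of these conditions unmet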
hiPSC survival = enhancers of human iPSC single-cell survival | survival enhancement, % at 20 µM | 360,000 tested, 0.044% active | hiPSC single-cell survival, ATPlite luminescence; 100% = ROCK inhibitor wells, 0% = DMSO; in the data active = survival enhancement above about 18%;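 also: cells exposed to compounds for 16 hours before the ATP read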
* hit, by the source's call; . = no result given.

SMILES | MT1-MMP act inh | Cneo AK release | SKN-1 block | DAGLB inhibitor | Ecoli rRNA inh | hiPSC survival
O=C(Nc1cc(F)ccc1F)N[C@H]1CC[C@@H](CCn2cc(C3CCCC3)nn2)O[C@H]1CO | . | . | . | . | -7.9 | .
Cc1cccc(-c2ccc([C@H]3[C@H](CO)N4C(=O)CN(C(=O)c5ccccc5)C[C@@H]34)cc2)c1 | . | . | . | . | 2.8 | .
CCn1c(SCc2cccc(F)c2)nc2c(c1=O)SCC2 | 0.1 | -2.6 | 12.9 | -1.9 | -35.5* | -0.7
CC=Cc1ccc2n(c1=O)C[C@H]1[C@H](CO)[C@@H](C(=O)NCCC)[C@@H]2N1Cc1ccccc1 (mixture of isomers) | . | -5.8 | . | . | 2.4 | .
CCN(CC)C(=O)c1ccc2c(=O)n(CCOC)c(=S)[nH]c2c1 | 5.2 | -0.6 | 3.4 | -1.8 | . | 2.0
CCN1[C@@H]2c3ccc(-c4cccc(OC)c4)c(=O)n3C[C@H]1[C@H](CO)[C@H]2C(=O)N(C)C | . | -0.9 | . | . | 0.7 | .
Cc1ccc(/C(N)=N/OC(=O)c2ccco2)cc1 | -0.2 | -0.3 | 85.3* | -16.7 | . | -2.7
Cc1ccc(NC(=O)CN(C)CC(=O)Nc2ccccc2Oc2ccccc2)cc1 | 0.1 | . | 6.7 | -0.5 | -34.8* | 0.5
O=C(C1CCN(S(=O)(=O)c2c(Cl)cccc2Cl)CC1)N1CCCC1 | 1.3 | -0.3 | 35.4* | 0.3 | . | 17.2
O=C(c1ccco1)N1CCN(c2ncnc3c2nnn3Cc2ccccc2Cl)CC1 | 5.5 | -4.1 | 26.0 | 1.6 | -27.7 | 2.9
C[C@@H]1CCCCO[C@@H](CN(C)CC2CC2)[C@H](C)CN([C@@H](C)CO)C(=O)c2cc(NC(=O)Nc3cccc4ccccc34)ccc2O1 | . | -2.3 | . | . | -0.1 | .
CC1CC1C(=O)OCC(=O)Nc1ccc(N=Nc2ccccc2)cc1 (stereo not drawn) | 11.4 | . | 14.7 | 19.5 | -18.4* | 7.0
Cc1ccc(-c2cnc3c(c2)C(=O)N([C@@H](C)CO)C[C@H](C)[C@H](CN(C)C(=O)c2ccc(F)cc2)O3)cc1 | . | 7.8 | . | . | -1.3 | .
O=C(C[C@@H]1CC[C@H]2[C@@H](COC[C@@H](O)CN2C(=O)c2ccncc2)O1)NCc1ccc(-c2ccccc2)cc1 | . | -0.8 | . | . | 0.4 | .
C[C@H](CO)N1C[C@H](C)[C@@H](CN(C)Cc2ccncc2)OCCCC[C@H](C)Oc2ccc(NC(=O)NC3CCCCC3)cc2C1=O | . | 110.5* | . | . | -3.7 | .
CN(C)C(=O)c1cccc(-c2ccc3c(c2)[C@@H]2[C@@H](CCN2C(=O)c2ccc4c(c2)OCO4)[C@H](CO)N3)c1 | . | -22.8 | . | . | -3.0 | .
CCO[C@H]1OC(C(N)=O)=C[C@@H](c2coc3ccccc3c2=O)[C@@H]1CCCO | 1.3 | 2.1 | 7.7 | -2.3 | -2.5 | -0.2
C[C@@H](O)C#Cc1ccc([C@H]2[C@H](CO)N3CCCCN(CC4CC4)C[C@@H]23)cc1 | . | -3.2 | . | . | 4.8 | .
C[C@@H]1CN([C@H](C)CO)S(=O)(=O)c2ccc(-c3cccc(F)c3)cc2O[C@@H]1CN(C)S(=O)(=O)c1ccccc1 | . | -3.0 | . | . | 1.5 | .
C(=N\Nc1nc(Nc2ccccc2)nc(N2CCCCC2)n1)/c1ccco1 | . | . | . | . | -38.2* | .
O=C(Nc1ccc(Cl)c(Cl)c1)N[C@@H]1CC[C@@H](CCn2cc(C3CC3)nn2)O[C@H]1CO | . | -1.3 | . | . | -10.5 | .
COc1ccc(C[C@@H]2CCn3nncc3COC[C@H](CC(C)C)NC2=O)cc1 | . | . | . | . | 4.6 | .
Cc1cc2oc(C(=O)N(Cc3cccs3)C3CCS(=O)(=O)C3)cc(=O)c2cc1Cl (stereo not drawn) | -1.6 | -2.0 | 7.7 | -0.2 | -21.3* | 0.0
CCOc1ccc(OCC)c(NC(=O)CSc2nc3c(c(=O)n(C)c(=O)n3C)n2CC)c1 | -2.4 | 5.8 | 5.2 | -0.7 | . | -0.4
O=C(C[C@@H]1C[C@@H]2c3cc(NC(=O)Nc4ccccc4)ccc3O[C@@H]2[C@@H](CO)O1)NCc1ccccn1 | . | . | . | . | -7.4 | .
SMILES | MT1-MMP act inh | Cneo AK release | SKN-1 block | DAGLB inhibitor | Ecoli rRNA inh | hiPSC survival
O=C(NNC(=O)c1ccccc1O)c1cc2ccccc2o1 | 5.0 | -4.2 | 9.3 | 6.0 | -30.7* | 0.2
COc1ccc2c3c([nH]c2c1)[C@H](CO)N(Cc1ccccn1)CC31CN(Cc2cccc(F)c2)C1 | . | . | . | . | -2.3 | .
CC(C)NC(=O)N[C@H]1CC[C@H](CCNC(=O)C2CCC2)O[C@@H]1CO | . | 0.3 | . | . | 0.2 | .
COc1ccc2c(c1)-c1c(ssc1=S)C(C)(C)N2 | -12.3 | -1.6 | 22.2 | 36.1* | . | 5.7
Cc1csc2c(N3CCN(C(=S)Nc4ccc(C(F)(F)F)cc4)CC3)ncnc12 | 23.3 | -3.0 | 3.4 | -6.5 | -32.0* | 0.1
COc1ccc(/C(N)=N/OC(=O)c2ccco2)cc1 | 1.8 | 8.6 | 51.1* | -4.5 | -14.5 | -1.8
O=c1[nH]nc(-c2ccc(F)cc2)cc1Cc1cccs1 | -2.6 | . | -14.2 | -4.4 | -20.4* | -0.7
CN1c2ccc(-c3ccc(F)cc3)cc2[C@@H]2[C@@H](CCN2S(=O)(=O)c2ccc(F)cc2)[C@H]1CO | . | 0.0 | . | . | 0.2 | .
CCCC(=O)Nc1ccc2c(c1)OC[C@H](C)N(C(=O)c1ccccc1F)C[C@@H](C)[C@H](OC)CN(C)C2=O | . | . | . | . | 1.8 | .
C/[N+]([O-])=C/c1c(OCc2ccccc2)ccc2ccccc12 | 2.4 | -1.7 | -2.5 | -3.0 | -35.8* | -0.9
O=C(NCC[C@@H]1CC[C@H](NC(=O)c2cnccn2)[C@@H](CO)O1)Nc1ccc(F)cc1 | . | -0.9 | . | . | -1.7 | .
C[C@@H]1CN([C@@H](C)CO)C(=O)c2cc(NC(=O)Nc3ccccc3)ccc2O[C@@H]1CN(C)C(=O)Nc1cccc2ccccc12 | . | 108.2* | . | . | 0.8 | .
CCCCNC(=O)c1cc2c(C)cc(C)cc2[nH]1 | -1.9 | . | 15.7 | -3.3 | -21.8* | 0.2
CC1(C(=O)NS(=O)(=O)c2ccccc2Cl)CCN1C(=O)C1(c2ccc(Cl)cc2)CCC1 (stereo not drawn) | -7.0 | 0.9 | 1.2 | . | -16.8* | -2.6
Cc1cc(C)c(NC(=O)CS(=O)CC(=O)Nc2ccc(N3CCOCC3)cc2)c(C)c1 (stereo not drawn) | -2.8 | 0.4 | 35.1* | -2.0 | 3.5 | 0.8
O=C(NCCOC(=O)Nc1cccc2ccccc12)OCc1ccccc1 | -0.8 | -2.5 | -16.6 | -1.6 | -33.5* | 2.7
C[C@@H]1CN([C@@H](C)CO)C(=O)c2cc(NC(=O)C3CCCCC3)ccc2O[C@@H](C)CCCCO[C@H]1CN(C)Cc1ccccc1 | . | 0.0 | . | . | 0.0 | .
CC(=O)c1cccc(NC(=O)COC(=O)C2CCCN2C(=O)c2cccs2)c1 (stereo not drawn) | -9.9 | 2.2 | -5.4 | -3.3 | -17.8* | -1.5
